# Screening results: PubChem BioAssay, several laboratories
# zVAD death inh: inhibitors of zVAD-triggered necroptosis, primary screen, L929 cells; L929 zVAD necroptosis rescue, ATP luminescence, 24 h; with zVAD 60 µM; viability rescue, % at 10 µM; 0.38% of 220,000 active;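 active = activation, scaled between plate controls, above about 75%, limit read from the data; inactive = activation under that limit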
# PfM18AAP inh: PfM18AAP inhibitors, malaria aminopeptidase, primary screen, biochemical, QFRET, recombinant enzyme | M18 aspartyl aminopeptidase (Plasmodium falciparum 3D7) | H-Glu-NHMec fluorogenic cleavage | inhibition, % at 7.35 µM | 1.2% of 290,000 active;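 active = inhibition above the campaign mean inhibition over all tested compounds plus 3 SD, cut at about 28% in these data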
# RBBP9 inh: human RBBP9 inhibitors, primary screen, biochemical, fluorescence polarization, FP-Rh probe, HTS; AID 1515, 2009; recombinant RBBP9; 0.2% of 220,000 active; inhibition, % at 7.94 µM;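 active = inhibition above the campaign mean of all tested compounds plus 3 SD, cut at about 14% in these data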
# Target sequence (O75884 whole entry, looked up): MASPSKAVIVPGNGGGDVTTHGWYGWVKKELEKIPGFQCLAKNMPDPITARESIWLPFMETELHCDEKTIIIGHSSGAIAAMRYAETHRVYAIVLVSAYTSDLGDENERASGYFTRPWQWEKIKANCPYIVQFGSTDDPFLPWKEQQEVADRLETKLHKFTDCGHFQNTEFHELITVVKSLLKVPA
#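 System: RBBP9 protein | Quantity: 2.5 µM RBBP9 dispensing solution, before mixing | Reagent: FP-Rh probe, 375 nM dispensing solution | Timing: Enzyme-compound preincubation 30 min, then probe labeling 45 min, 25 °C | Measured by: Fluorescence polarization | Read-out: % inhibition | Replication: One well per compound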
# Tb hexokinase: Trypanosoma brucei hexokinase 1 inhibitors, primary screen, biochemical, G6PDH-coupled NADH absorbance, MLSCN library; recombinant TbHK1, G6PDH-coupled NADH A340; inhibition, % at 10 µM; 0.11% of 220,000 active; AID 1430, 2008;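 active = inhibition of 50% or more in the single-dose primary screen; inactive = inhibition below 50%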
# Hep lipid drop: inhibitors of hepatocyte lipid droplet formation, primary screen, imaging, high-throughput imaging, BODIPY stain; 0.4% of 240,000 active; AID 1656, 2009; AML12 mouse hepatocytes, oleate lipid droplets; inhibition, % at 6.5 µM;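 active = lipid droplet intensity inhibited by at least 50%, with more than 500 cells counted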
#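 System: AML12 hepatocytes (mouse). Probe or stimulus: oleic acid at 100 µM to induce lipid droplet formation. Times: overnight treatment with compound plus oleate. Detection: Image-based BODIPY and DAPI two-channel analysis. Evaluation: percent inhibition of filter-corrected integrated lipid droplet intensity per well.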
# TNF necrop inh: inhibitors of TNF-alpha triggered necroptosis, primary screen, cell-based, Jurkat FADD-/-, single concentration. Jurkat FADD-/- TNF necroptosis rescue, ATP luminescence, 24 h; 0 = TNF only, 100 = no-TNF cells. activation (protection from cell death), % at 10 µM. 0.068% of 220,000 active;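 active = activation, meaning protection from cell death, of at least 50% relative to plate controls; inactive = activation below 50%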;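 note: necroptosis triggered by 40 ng/mL TNF-alpha added together with compound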
# Numbers stand for hits; . = inactive; / = no result shown. This is a sample that favours compounds with a hit; in the whole collection about 2% have one here.
SMILES,zVAD death inh,PfM18AAP inh,RBBP9 inh,Tb hexokinase,Hep lipid drop,TNF necrop inh
CC1=CC(C)(C)Nc2ccc(OC(=O)C(Cc3ccccc3)N3C(=O)c4ccccc4C3=O)cc21 (stereo unspecified),97,.,.,.,/,.
COc1cccc(/C=N/Nc2nc3ccccc3[nH]2)c1O,.,30,.,.,.,.
Cc1cc(/C=N/n2cnnc2)c(C)n1-c1cccc(Cl)c1,.,29,.,.,.,.
O=C(Nc1ccccc1N1CCCC1)c1cc2ccccc2o1,.,.,.,.,.,.
COc1cc(/C=N/n2c(-c3ccccc3)n[nH]c2=S)ccc1O,.,.,.,.,.,.
COc1ccc(C(C#N)=C2C=CC(=NO)C=C2)cc1,.,29,.,.,.,.
CN(C)C(CNC(=S)Nc1ccc(F)cc1)c1cccnc1 (stereo unspecified),.,.,.,.,.,.
COc1ccc(OC)c(/C=N/NC(=O)CCc2ccc(O)c(O)c2)c1,.,31,.,.,.,.
O=C(CNc1cc(S(=O)(=O)N2CCOCC2)ccc1NCC1CCCO1)Nc1cccc(F)c1 (stereo unspecified),/,29,/,/,.,/
COC(=O)[C@H](CCSC)NS(=O)(=O)c1ccccc1Br,.,/,/,.,.,.
Cc1ccc(-c2cc(C(=O)O)c3cc(Br)ccc3n2)o1,.,.,.,.,.,.
Cc1cccc(-n2c(CNC(=O)c3cccc([N+](=O)[O-])c3C)n[nH]c2=S)c1,.,30,.,.,.,.
O=C(Oc1cccc(C(=S)N2CCOCC2)c1)c1ccccc1,/,28,/,/,.,/
Cc1cccn2c(=O)c3cc(C(=O)NCc4ccco4)c(=N)n(C4CCCCC4)c3nc12,/,.,/,/,.,/
CCN1CCN(Cc2ccc(NC(=O)Nc3ccc(OC)cc3)cc2)CC1,76.6,.,.,.,.,.
CCS(=O)(=O)N1CCN=C1SCc1cccnc1,.,.,.,.,.,.
Cc1ccc(C)c(-n2cc[nH]c2=S)c1,.,29.6,.,.,.,.
CCOC(=O)CNC(=O)CSc1nc(N)cc(N)n1,.,.,.,.,.,.
COCCn1nnnc1CN(Cc1cccnc1)Cc1cc2cc(OC)ccc2[nH]c1=O,.,29,.,.,/,.
O=S(=O)(Nc1cc2nc3ccccc3nc2n1Cc1ccccc1)c1ccc(Cl)cc1,.,28,.,.,.,.
Cc1cc(C)c(C(=O)/C=C/c2cccc3ccccc23)c(=O)[nH]1,.,.,.,.,.,.
COc1cc(C(=S)N2CCOCC2)cc(OC)c1OC(=O)c1ccc(F)cc1,/,29,/,/,.,/
COc1ccc(C(=O)c2ccc(Cl)cc2)cc1,.,.,.,.,.,.
CC(=O)c1sc(C(=O)O)c(-c2ccco2)c1-c1ccco1,.,30.3,.,.,.,.
CC(C)NC(=S)n1cc(C(=O)c2cc(Cl)cc(Cl)c2O)cn1,/,.,/,/,.,/
SMILES,zVAD death inh,PfM18AAP inh,RBBP9 inh,Tb hexokinase,Hep lipid drop,TNF necrop inh
CCOC(=O)N1CCN(CCC(=O)Nc2ccc(C)cc2)CC1,.,.,.,.,.,.
Cc1ccc(CNc2ccc3c(c2)ncn3C)cc1,.,.,.,.,.,.
O=C(Nc1ccnn1C1CCN(Cc2cccc(OCCO)c2)CC1)C1CC1,/,.,/,/,.,/
Cc1ccc2c(c1)N(CC(=O)NCCCN1C(C)CCCC1C)C(=O)c1cccnc1O2 (stereo unspecified),/,.,/,/,.,/
O=S(=O)(Nc1ccccc1)c1ccc2c(c1)CCO2,.,.,.,.,.,52
CC(C)OC(=O)/C(=C\c1ccccc1)NC(=O)c1ccccc1,.,.,.,.,.,.
COc1ccccc1OCC(=O)n1cc(C(=O)c2cc(Cl)cc(Cl)c2O)cn1,.,33,.,.,.,.
CCOc1ccc(/C=N/NC(=O)c2cc3c(OC)cc(OC)cc3[nH]2)cc1OC,/,.,/,/,.,/
O=C(/C=C/c1ccc(O)c(O)c1)c1ccc(S(=O)(=O)N2CCCCCC2)cc1,.,59.8,.,.,.,.
Cc1cccc(N=CC=C2OC(C)(C)C(C)(C)O2)c1,.,.,.,.,.,.
CN1C(=O)NC(c2cccc([N+](=O)[O-])c2)C2=C1CCCC2=O (stereo unspecified),/,.,/,/,.,/
CC(=O)Nc1ccc(Sc2ncccc2C(=O)Nc2cc(Cl)cc(Cl)c2)cn1,89.4,.,.,.,/,.
O=c1c(O[C@@H]2O[C@H](CO)[C@H](O)[C@H](O)[C@H]2O)c(-c2ccc(O)c(O)c2)oc2cc(O)cc(O)c12,/,68,.,/,.,/
COc1ccc(NS(=O)(=O)c2ccc3c(c2)CCO3)cc1,.,.,.,.,.,.
C/C(=N/NC(=O)c1nnn(-c2nonc2N)c1-c1ccccc1)c1ccc2c(c1)OCO2,/,.,/,/,.,/
COc1cc2c(cc1OC)CN(C(=O)CSc1nc3[nH]ncc3c(=O)n1-c1ccccc1)CC2,.,31,.,.,.,.
CCOC(=O)C1=C(COC(=O)C2(C)CC2(Cl)Cl)NC(=O)NC1c1ccccc1 (stereo unspecified),.,.,.,.,.,.
Cc1cc(=S)[nH]c2c(C)cccc12,.,33,.,.,.,.
CCc1cc(=O)oc2c3c(cc(OCC(=O)NCCCOC)c12)OC(C)(C)CC3,/,.,/,/,.,/
CN(C)c1ccc(/C=C(/C(=O)c2ccc(Cl)cc2Cl)n2cncn2)cc1,.,.,.,.,.,.
Cc1ccc(C)c(NC(=S)c2ccc3ccccc3n2)c1,.,.,.,.,55.9,.
COc1ccc(CC(=O)NNC(=O)c2cnccn2)cc1,.,29.0,.,.,.,.
Cc1ccc(NC(=O)Nc2cc(C(F)(F)F)c[nH]c2=O)cc1,/,.,/,/,.,/
CCN1/C(=C/C=C/C=C/c2sc3ccccc3[n+]2CC)Sc2ccccc21,.,37.3,.,.,.,.
O=C(Oc1ccc[nH]c1=O)c1cc([N+](=O)[O-])cc([N+](=O)[O-])c1,.,30,.,.,.,.
SMILES,zVAD death inh,PfM18AAP inh,RBBP9 inh,Tb hexokinase,Hep lipid drop,TNF necrop inh
N/C(=N\c1nc2ccccc2o1)NC(=O)c1ccccc1Br,.,.,.,.,.,.
O=S(=O)(c1cccs1)N1CCN(c2ccc(O)cc2)CC1,.,37,.,.,.,.
COc1ccc(NC(=O)CSc2nnc(NC(=O)C3CCC3)s2)c(OC)c1,/,.,/,/,.,/
O=C1C([N+](=O)[O-])=C(O)c2cccc3cccc1c23,/,32.2,/,/,.,/
O=C1C=CCC(/C=C/c2ccccc2)O1 (stereo unspecified),.,.,.,.,/,.
O=c1c2ccccc2cnn1Cc1n[nH]c(=S)n1-c1cc(Cl)cc(Cl)c1,.,30,.,.,.,.
